According to ChEMBL document CHEMBL1127811, “Inhibitors of cholesterol biosynthesis. 2. Hypocholesterolemic and antioxidant activities of benzopyran and tetrahydronaphthalene analogues of the tocotrienols” (J Med Chem, 1994):
Several values for one entry are separate records, joined by “and”; a condition that tells them apart may be missing. Equal values may be shown once.

Assays:
Gallus gallus [1] = organism: Gallus gallus; assay: Ratio of HDL/total cholesterol value; type: functional
Outline: (§1)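 Six-week-old male chickens fed corn-soybean control diet with test compound at 50 ppm. Birds fasted 36 h, then refed 48 h before sacrifice. Serum total, LDL and HDL cholesterol and triglycerides measured (mg/100 mL), HDL/total ratio computed. Means ± SD, n = 6–12 per group, also as % of control. Significance p < 0.01 within each study.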

[2] = target: T1, 3-hydroxy-3-methylglutaryl-coenzyme A reductase (Homo sapiens) (UniProt P04035); assay: In vitro suppression of HMG-CoA reductase (HMGR) in Hep G2 cells; type: cell-based; set-up: concentration or dose not given beside the values; conditions: HepG2, concentration not given here
T1 sequence (whole entry): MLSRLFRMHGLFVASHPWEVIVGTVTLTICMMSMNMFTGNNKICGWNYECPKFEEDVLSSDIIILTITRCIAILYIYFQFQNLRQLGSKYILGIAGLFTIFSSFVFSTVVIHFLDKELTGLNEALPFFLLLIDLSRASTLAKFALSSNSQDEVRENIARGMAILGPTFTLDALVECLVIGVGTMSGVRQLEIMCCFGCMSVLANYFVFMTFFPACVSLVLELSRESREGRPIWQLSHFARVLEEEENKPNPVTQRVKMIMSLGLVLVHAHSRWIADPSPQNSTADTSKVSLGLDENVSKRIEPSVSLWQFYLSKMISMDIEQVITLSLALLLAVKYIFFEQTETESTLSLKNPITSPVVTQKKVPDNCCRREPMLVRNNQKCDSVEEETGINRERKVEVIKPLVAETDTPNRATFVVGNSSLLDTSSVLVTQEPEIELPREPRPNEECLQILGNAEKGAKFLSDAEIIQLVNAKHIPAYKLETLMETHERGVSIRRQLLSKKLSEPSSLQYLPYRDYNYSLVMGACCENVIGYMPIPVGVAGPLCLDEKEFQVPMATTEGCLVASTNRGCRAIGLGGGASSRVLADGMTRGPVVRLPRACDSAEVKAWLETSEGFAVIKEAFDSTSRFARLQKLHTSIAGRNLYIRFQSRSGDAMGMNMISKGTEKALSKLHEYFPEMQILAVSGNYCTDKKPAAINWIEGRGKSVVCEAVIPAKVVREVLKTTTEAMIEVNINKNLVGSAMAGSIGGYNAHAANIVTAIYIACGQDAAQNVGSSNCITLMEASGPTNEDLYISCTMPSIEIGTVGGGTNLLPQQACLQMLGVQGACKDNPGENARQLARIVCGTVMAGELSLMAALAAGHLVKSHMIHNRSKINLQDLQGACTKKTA
Outline: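 HepG2 cells treated 4 h with compound at 10 μM, DMSO vehicle controls. HMG-CoA reductase activity assayed in microsomal fraction isolated at end of incubation. Mean % suppression vs controls, SD ≤ ±10%, n ≥ 8.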

HepG2 = assay: In vitro inhibition of cholesterol biosynthesis in Hep G2 cells; type: functional, Homo sapiens; set-up: concentration or dose not given beside the values
Outline: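 HepG2 human hepatoma cells incubated 4 h with compound at 10 μM, DMSO vehicle controls. Mean % inhibition vs controls, SD ≤ ±10%, n ≥ 8.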

Gallus gallus [3] = organism: Gallus gallus; assay: Hypocholesterolemic activity in 6-week old male mormocholesterolemic chickens using experiment 2; type: functional; outline: as §1
[4] = LDL oxidation assay as spectrophotometric determination of TBARS; type: functional
Outline: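 LDL (0.5 mg/mL protein stock) in saline/20 mM HEPES with drug in ethanol, oxidised by CuSO4 (4 × 10⁻⁴ M stock), 37 °C, 5 h, in duplicate. Stopped with EDTA; TCA/TBA added, boiled 30 min, A535 read. Malonaldehyde equivalents from tetramethoxypropane standard curve. IC50 = concentration inhibiting 50% TBARS vs ethanol controls.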

[5] = Compound oxidation potential using cyclic voltametry; type: ADME
Gallus gallus [6] = organism: Gallus gallus; assay: (§2) Hypocholesterolemic activity in 6-week old male mormocholesterolemic chickens using experiment 3; type: functional; outline: as §1
Gallus gallus [7] = organism: Gallus gallus; assay: as §2; type: functional; remark: listed apart in the source
Outline: (§3)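 Male chickens, 6 weeks old. Test compound mixed at 50 ppm into a corn-soybean control diet; controls get the diet alone. After the feeding period, birds are fasted 36 h and refed 48 h before sacrifice. Serum total, LDL and HDL cholesterol (mg/100 mL) and triglycerides measured; expressed as mean ± SD and percent of control, n = 6–12 per group.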

Gallus gallus [8] = organism: Gallus gallus; assay: (§4) Hypocholesterolemic activity in 6-week old male mormocholesterolemic chickens using experiment 4; type: functional; outline: as §3
Gallus gallus [9] = organism: Gallus gallus; assay: as §4; type: functional; outline: as §1; remark: listed apart in the source
Gallus gallus [10] = organism: Gallus gallus; assay: (§5) Hypocholesterolemic activity in 6-week old male mormocholesterolemic chickens using experiment 1; type: functional; outline: as §3
Gallus gallus [11] = organism: Gallus gallus; assay: as §5; type: functional; outline: as §1; remark: listed apart in the source

IC50 [4] [µM]	Potential [5]	Structure (SMILES)	Ratio (Gallus gallus [1])	Inhibition (HepG2) [%]	also measured
0.6	1.05	CC(C)=CCC/C(C)=C/CC/C(C)=C/CCC1(C)CCc2cc(O)ccc2O1 (stereo not given)	0.61	62	inhibition [2]: 53%; Triglycerides (Gallus gallus [3]): 80 mg 100ml-1
–	–	CC(C)=CCC/C(C)=C/CC/C(C)=C/CCC1(C)CCc2cc(O)cc(C#N)c2O1 (stereo not given)	0.62	63	HDL cholesterol (Gallus gallus [6]): 94 mg 100ml-1; Total cholesterol (Gallus gallus [6]): 151 mg 100ml-1; Triglycerides (Gallus gallus [6]): 83 mg 100ml-1; LDL cholesterol (Gallus gallus [7]): 54 mg 100ml-1
–	–	CCCCC/C=C\C/C=C\C/C=C\CCCCC1(C)CCc2cc(O)c(C)c(C)c2O1 (stereo not given)	–	22	–
–	–	CC(C)=CCC/C(C)=C/CC/C(C)=C/CCC1CCc2cc(O)ccc2C1 (stereo not given)	0.62	40	HDL cholesterol (Gallus gallus [6]): 94 mg 100ml-1; Total cholesterol (Gallus gallus [6]): 152 mg 100ml-1; Triglycerides (Gallus gallus [6]): 76 mg 100ml-1; LDL cholesterol (Gallus gallus [7]): 57 mg 100ml-1
> 10	1.44	CC(C)=CCC/C(C)=C/CC/C(C)=C/CCC1(C)CCc2ccc(O)cc2O1 (stereo not given)	–	58	–
–	–	CC(C)=CCC/C(C)=C/CC/C(C)=C/CCC1(C)CCc2cc(O)cc(Br)c2O1 (stereo not given)	0.67	62	HDL cholesterol (Gallus gallus [6]): 93 mg 100ml-1; Total cholesterol (Gallus gallus [6]): 139 mg 100ml-1; Triglycerides (Gallus gallus [6]): 87 mg 100ml-1; LDL cholesterol (Gallus gallus [7]): 45 mg 100ml-1
–	–	CC(C)=CCC/C(C)=C/CC/C(C)=C/CCC1CCc2cc(O)c(C)c(C)c2O1 (stereo not given)	0.52 and 0.54	62	LDL cholesterol (Gallus gallus [8]): 76 mg 100ml-1; inhibition [2]: 67%; HDL cholesterol (Gallus gallus [6]): 102 mg 100ml-1; Total cholesterol (Gallus gallus [6]): 197 mg 100ml-1; Triglycerides (Gallus gallus [6]): 86 mg 100ml-1; HDL cholesterol (Gallus gallus [9]): 97 mg 100ml-1; Total cholesterol (Gallus gallus [9]): 178 mg 100ml-1; Triglycerides (Gallus gallus [9]): 83 mg 100ml-1; LDL cholesterol (Gallus gallus [7]): 85 mg 100ml-1
–	–	CC(=O)Oc1cc2c(c(C)c1C)OC(CC/C=C(\C)CC/C=C(\C)CCC=C(C)C)CC2 (stereo not given)	0.63	–	LDL cholesterol (Gallus gallus [8]): 44 mg 100ml-1; HDL cholesterol (Gallus gallus [9]): 87 mg 100ml-1; Total cholesterol (Gallus gallus [9]): 139 mg 100ml-1; Triglycerides (Gallus gallus [9]): 67 mg 100ml-1
–	0.96	CC(C)=CCC/C(C)=C/CC/C(C)=C/CCC1(C)CC(O)c2cc(O)c(C)c(C)c2O1 (stereo not given)	–	56	–
–	–	CC(C)=CCC/C(C)=C/CC/C(C)=C/CCC1(C)CCc2cc(F)ccc2O1 (stereo not given)	–	35	–
–	1.2	CC(C)=CCC/C(C)=C/CC/C(C)=C/CCc1oc2c(C)c(C)c(O)cc2c(=O)c1O	–	61	–
3	1.21	CC(C)=CCC/C(C)=C/CC/C(C)=C/CCC1(C)CCc2cc(O)c(F)cc2O1 (stereo not given)	–	60	inhibition [2]: 33%
7	1.05	CC(C)=CCC/C(C)=C/CC/C(C)=C/CCC1(C)CCc2c(C)c(O)cc(C)c2O1 (stereo not given)	–	43	inhibition [2]: 21%
–	–	CCCCCCCCCCCCCC1(C)CCc2cc(O)c(C)c(C)c2O1 (stereo not given)	–	16	–
–	1.24	CC(C)=CCC/C(C)=C/CC/C(C)=C/CCC1(C)CCc2cccc(O)c2O1 (stereo not given)	–	46	–
–	–	COc1cc2c(c(C)c1C)OC(C)(CC/C=C(\C)CC/C=C(\C)CCC=C(C)C)CC2 (stereo not given)	–	0	–
10	–	CC(C)=CCC/C(C)=C/CC/C(C)=C/CCC1(C)CCc2cc(O)c(C(C)(C)C)cc2O1 (stereo not given)	–	38	–

Structure (SMILES)	IC50 [4] [µM]	Potential [5]	Ratio (Gallus gallus [1])	Inhibition (HepG2) [%]	also measured
CC(C)=CCCC1(C)CCc2cc(O)ccc2O1 (stereo not given)	2	1.2	0.71	35	LDL cholesterol (Gallus gallus [8]): 32 mg 100ml-1; HDL cholesterol (Gallus gallus [9]): 93 mg 100ml-1; Total cholesterol (Gallus gallus [9]): 131 mg 100ml-1; Triglycerides (Gallus gallus [9]): 73 mg 100ml-1
CC(C)=CCC/C(C)=C/CC/C(C)=C/CCC1(C)CC(=O)c2cc(O)c(C)c(C)c2O1 (stereo not given)	2	1.2	0.81	93	inhibition [2]: 16%; LDL cholesterol (Gallus gallus [10]): 36 mg 100ml-1; HDL cholesterol (Gallus gallus [11]): 108 mg 100ml-1; Total cholesterol (Gallus gallus [11]): 133 mg 100ml-1; Triglycerides (Gallus gallus [11]): 64 mg 100ml-1
